Test results: ChEMBL document CHEMBL1165928, “Synthesis and structure-activity relationships of 2-acylamino-4,6-diphenylpyridine derivatives as novel antagonists of GPR54” (Bioorg Med Chem, 2010)

Legend:
KiSS-1 receptor [1] = target: T1, KiSS-1 receptor (Homo sapiens, UniProt Q969F8); assay: Displacement of [125I]metastin(40-54) from human GPR54 receptor expressed in CHO cells after 60 mins by scintillation counting; format: cell-based
Procedure, shortened: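 Membranes came from CHO h175-KB34 cells stably expressing human GPR54, harvested at ≤50% confluency, homogenized with protease inhibitors, pelleted and stored at −80 °C. Binding used 135 pM 125I-metastin(40-54) in pH 7.4 Tris/Mg acetate/EGTA buffer with 1 mg/ml BSA, 60 min at 25 °C. Samples were filtered on 0.3% PEI-treated GF/C plates, washed three times, and filter radioactivity was counted.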

KiSS-1 receptor [2] = target: T1, KiSS-1 receptor; assay: Antagonist activity at human GPR54 receptor expressed in CHO cells assessed as inhibition of metastin(40-54)-induced intracellular calcium mobilization by FLIPR assay; format: functional, cell-based
Procedure, shortened: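 Human GPR54 cell lines h175-KB33 and h175-16 were plated at 30,000 cells/well and cultured overnight. They were loaded 60 min at 37 °C with Fluo-3AM, 1.25 mM probenecid and 0.04% Pluronic F-127 in pH 7.4 Hepes salt buffer with 0.1% BSA, then washed. Ca2+ was read by FLIPR. Agonist was metastin(40-54) at 30 nM (h175-KB33) or 100 pM (h175-16).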

KiSS-1 receptor [3] = target: T1, KiSS-1 receptor; settings: CHO, 10 uM

T1 sequence (Q969F8 whole entry): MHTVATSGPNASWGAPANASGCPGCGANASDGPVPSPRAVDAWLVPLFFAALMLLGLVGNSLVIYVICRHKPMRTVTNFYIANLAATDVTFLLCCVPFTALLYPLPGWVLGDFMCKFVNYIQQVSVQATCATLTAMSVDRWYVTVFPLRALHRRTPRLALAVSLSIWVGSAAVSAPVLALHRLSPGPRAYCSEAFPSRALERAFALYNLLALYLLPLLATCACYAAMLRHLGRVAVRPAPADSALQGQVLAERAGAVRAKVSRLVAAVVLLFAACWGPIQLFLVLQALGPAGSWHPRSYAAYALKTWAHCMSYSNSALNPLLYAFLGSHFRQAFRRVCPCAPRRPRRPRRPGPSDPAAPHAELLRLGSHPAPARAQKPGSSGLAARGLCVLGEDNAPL

Row | Structure (SMILES) | IC50 (KiSS-1 receptor [1]) [nM] | IC50 (KiSS-1 receptor [2]) [nM] | inhibition (KiSS-1 receptor [3]) [%]
1 | COc1ccccc1C(=O)Nc1nc(-c2ccccc2O)cc(-c2cccc(C(=O)NCCN)c2)c1C#N | 45 |  | 
2 | N#Cc1c(-c2cccc(NC(=O)CCN)c2)cc(-c2ccccc2N)nc1NC(=O)c1ccccc1 | 890 |  | 
3 | N#Cc1c(-c2cccc(C(=O)NCCN)c2)cc(-c2ccccc2O)nc1NC(=O)c1ccco1 | 14 |  | 
4 | COc1ccc(C(=O)Nc2nc(-c3ccccc3O)cc(-c3cccc(C(=O)NC(C)(C)CN)c3)c2C#N)cc1 | 32 |  | 
5 | COc1ccccc1C(=O)Nc1nc(-c2ccccc2O)cc(-c2cccc(C(=O)NC(C)(C)CN)c2)c1C#N | 32 |  | 
6 | N#Cc1c(-c2cccc(CO)c2)cc(-c2ccccc2O)nc1NC(=O)c1cccs1 | 1500 |  | 58
7 | N#Cc1c(-c2ccc(C(=O)NCCN)cc2)cc(-c2ccccc2O)nc1NC(=O)c1cccs1 | 120 |  | 
8 | CC(C)(CN)CNC(=O)c1cccc(-c2cc(-c3ccc(F)cc3O)nc(NC(=O)c3ccco3)c2C#N)c1 | 11 | 2500 | 
9 | N#Cc1c(-c2ccccc2C(=O)NCCN)cc(-c2ccccc2O)nc1NC(=O)c1cccs1 | 33000 |  | 
10 | COc1ccc(C(=O)Nc2nc(-c3ccccc3O)cc(-c3cccc(C(=O)NCCN)c3)c2C#N)cc1 | 31 |  | 
11 | Cc1c(-c2ccccc2O)nc(NC(=O)c2ccco2)c(C#N)c1-c1cccc(NC(=O)CCN)c1 | 1200 |  | 
12 | COc1ccccc1-c1cc(-c2cccc(N)c2)c(C#N)c(NC(=O)c2cccs2)n1 | > 30000 |  | 
13 | N#Cc1c(-c2cccc(C(=O)O)c2)cc(-c2ccccc2O)nc1NC(=O)c1cccs1 | 9900 |  | 
14 | N#Cc1c(-c2cccc(C(=O)NCCN)c2)cc(-c2ccc(F)cc2O)nc1NC(=O)c1ccco1 | 8 | 660 | 
15 | CC(C)(CN)NC(=O)c1cccc(-c2cc(-c3ccccc3O)nc(NC(=O)c3ccco3)c2C#N)c1 | 15 |  | 

Results, then the molecule that gave them:

Row | IC50 (KiSS-1 receptor [1]) [nM] | IC50 (KiSS-1 receptor [2]) [nM] | inhibition (KiSS-1 receptor [3]) [%] | Structure (SMILES)
16 | 570 |  |  | N#Cc1c(-c2cccc(CN)c2)cc(-c2ccccc2O)nc1NC(=O)c1cccs1
17 | 480 |  |  | COc1ccc(O)c(-c2cc(-c3cccc(NC(=O)CCN)c3)c(C#N)c(NC(=O)c3cccs3)n2)c1
18 | 21 | 1100 |  | N#Cc1c(-c2cccc(NC(=O)CCN)c2)cc(-c2ccccc2O)nc1NC(=O)c1cccs1
19 | 34 | 1400 |  | N#Cc1c(-c2cccc(NC(=O)CCCN)c2)cc(-c2ccccc2O)nc1NC(=O)c1cccs1
20 | 12 | 910 |  | Cc1ccc(-c2cc(-c3cccc(NC(=O)CCN)c3)c(C#N)c(NC(=O)c3cccs3)n2)c(O)c1
21 | 9.8 | 4100 |  | N#Cc1c(-c2cccc(NC(=O)CCN)c2)cc(-c2ccc(Cl)cc2O)nc1NC(=O)c1cccs1
22 | 7.4 | 3600 |  | N#Cc1c(-c2cccc(NC(=O)CCN)c2)cc(-c2ccc(F)cc2O)nc1NC(=O)c1cccs1
23 | 3.7 | 460 |  | N#Cc1c(-c2cccc(NC(=O)CCN)c2)cc(-c2ccc(F)cc2O)nc1NC(=O)c1ccco1
24 | 51 | 24000 |  | N#Cc1c(-c2cccc(NC(=O)CCN)c2)cc(-c2ccccc2O)nc1NC(=O)c1ccccc1
25 | 2100 |  |  | N#Cc1c(-c2cccc(N)c2)cc(-c2ccccc2O)nc1NC(=O)c1cccs1
26 | 19 | 6300 |  | N#Cc1c(-c2cccc(NC(=O)CCN)c2)cc(-c2ccc(Br)cc2O)nc1NC(=O)c1cccs1
27 | 45 | 5100 |  | N#Cc1c(-c2cccc(C(=O)NCCN)c2)cc(-c2ccccc2O)nc1NC(=O)c1cccs1
28 | 51 | 2800 |  | N#Cc1c(-c2cccc(NC(=O)CN)c2)cc(-c2ccccc2O)nc1NC(=O)c1cccs1
29 | 120 |  |  | COc1ccc(-c2cc(-c3cccc(NC(=O)CCN)c3)c(C#N)c(NC(=O)c3ccccc3)n2)c(O)c1
30 | 490 |  |  | N#Cc1c(-c2cccc(NC(=O)CCN)c2)cc(-c2cc(Cl)ccc2O)nc1NC(=O)c1cccs1
